Screening data deposited in PubChem BioAssay by several laboratories.
Efflux pump inh = antifungal efflux pump inhibition, Nile Red retention; inhibition, % at 10 µM; S. cerevisiae Candida pump triplex; 330,000 compounds, 0.44% hits; AID 485275;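 active = plate passing quality check with inhibition over a set limit, or well fluorescence over plate mean plus 4 SD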;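 also: Nile Red retained in pooled yeast measured as flow cytometry median fluorescence; 0% = buffer negative control and 100% = Enniatin B positive control; higher means more Nile Red kept so more efflux inhibition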
Cardiac RTF inh = cardiac RTF calcium desensitization | inhibition, % at 7.15 µM | IANBD-labeled cardiac RTF, Ca2+ fluorescence | P19429+P45379 | 340,000 compounds, 0.12% hits | AID 493244;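 active = inhibition above the mean inhibition of all tested compounds plus 3 SD, cut at about 17% in these data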;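 also: assay run at fixed EC70 calcium of 1.6 mM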
Mot1-301 SUMO = blocks SUMOylation pathway, rescuing yeast Mot1-301 growth; S. cerevisiae Mot1-301 growth rescue, ATP luminescence, 38.5C; percent above DMSO median, 100 means doubled; growth rescue, % at 18.8 µM; 320,000 compounds, 1% hits;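 active = every valid replicate shows activation above 250% relative to neutral control wells; inactive = the rest, any valid replicate at or below 250%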;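 also: OY570 slx delta 5 strain wells were the positive control but not used for scaling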
UCH37 DUB inh = inhibitors of human deubiquitinating enzyme UCH37; Q9Y5K5; purified proteasome/UCH37, Ub-AMC cleavage fluorescence; inhibition, % (test concentration not listed); 330,000 compounds, 0.33% hits;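 active = mean inhibition over replicate wells above about 20%, limit read from the data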;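 also: 0% = compound-free wells with enzyme and 100% = wells lacking proteasome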
Target sequence (Q9Y5K5 whole entry, looked up): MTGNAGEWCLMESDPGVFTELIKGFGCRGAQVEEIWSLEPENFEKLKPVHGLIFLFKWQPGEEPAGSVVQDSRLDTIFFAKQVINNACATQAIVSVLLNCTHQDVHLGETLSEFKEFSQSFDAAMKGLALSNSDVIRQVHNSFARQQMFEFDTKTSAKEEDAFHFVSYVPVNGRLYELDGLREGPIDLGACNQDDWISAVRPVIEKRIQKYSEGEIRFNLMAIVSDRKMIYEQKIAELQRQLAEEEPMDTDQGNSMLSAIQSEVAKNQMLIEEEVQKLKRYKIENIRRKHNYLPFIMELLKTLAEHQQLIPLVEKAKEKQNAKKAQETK
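assay system = human UCH37 enzyme supplied as purified proteasome complex | amount = proteasome at 0.15 nM in the dispensed enzyme solution | schedule = 30 min compound-proteasome preincubation then 25 min substrate reaction, room temperature | measured by = fluorescence, ex 355 nm, em 460 nm | benchmarks = no-proteasome wells (full inhibition) and compound-free wells (no inhibition)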
cardiac RTF act = increases calcium sensitivity of human cardiac regulated thin filaments; IANBD-labeled TnC RTF fluorescence at EC20 calcium; 0% EC20 calcium, 100% full calcium; activation, % at 7.2 µM; 340,000 compounds, 0.24% hits; AID 493008;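 active = activation above the mean over all tested compounds plus 3 SD, cut at about 30% in these data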;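 also: rise in fluorescence read as greater calcium sensitivity of cardiac thin filaments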
ARNT TACC3 PPI = disrupts binding between human ARNT and TACC3; 390,000 compounds, 0.66% hits; AID 623870; Q9Y6A5; inhibition, % at 9.99 µM; AlphaScreen His-ARNT PAS-B/GST-TACC3 binding, luminescence; TACC3 fragment carries E629A point mutation;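 active = mean inhibition of replicates at least 50% and at least half of replicates each reaching 50%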;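 also: 0% = complete ARNT plus TACC3 wells and 100% = ARNT alone without TACC3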
Yeast Mot1 SUMO = SUMO pathway inhibitors in yeast Mot1-301 growth; AID 493004; 2,300 tested, under 10 active; S. cerevisiae Mot1-301 galactose growth, ATP luminescence, 24 h; -100 = growth of slx-deleted rescue strain; shares compounds with Mot1-301 SUMO; growth activity, percent, % at 42 µM;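 active = Signal drops as the depositor expects, and the fitted half-maximal dose is no more than ten times the top valid tested dose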;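 also: more negative values mean stronger growth rescue toward the control strain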
The depositor's hits bear a star; ! = not active in a repeat. Compounds with a hit are over-represented: about 2.1% of the library has one in this group of screens.

How did COc1cc(C(=O)OCC(=O)NCCC2=CCCCC2)cc(OC)c1OC do in these assays?
Cardiac RTF inh: 4; UCH37 DUB inh: 4; cardiac RTF act: 3; ARNT TACC3 PPI: 4

Results for CCN1C(=NCCCCO)N[C@@H](c2cccc(C(F)(F)F)c2)C(C(=O)OC)=C1C ?
Efflux pump inh: 0; Cardiac RTF inh: 0; Mot1-301 SUMO: 658*; cardiac RTF act: 3; ARNT TACC3 PPI: -11; Yeast Mot1 SUMO: 1

What do the screens show for `COC(C(=O)NN=Cc1ccc(OCC(=O)N2CCOCC2)cc1)c1ccccc1` (centres undefined)?
UCH37 DUB inh: 3

Results for CCCC(=O)NC(c1cccs1)c1cc(Cl)c2cccnc2c1O (centres undefined) ?
Efflux pump inh: 0; Cardiac RTF inh: -5; Mot1-301 SUMO: -5; UCH37 DUB inh: 6; cardiac RTF act: 1; ARNT TACC3 PPI: -2

Results for CC(C)(CNC(=O)c1cccs1)CNC(=O)c1cccs1 ?
Efflux pump inh: 0; Cardiac RTF inh: -13; Mot1-301 SUMO: 667*; UCH37 DUB inh: -4; cardiac RTF act: 7; ARNT TACC3 PPI: -5; Yeast Mot1 SUMO: 0

What do the screens show for `C=CCC1CCCC(=NNS(=O)(=O)c2ccc(C)cc2)C1` (centres undefined)?
UCH37 DUB inh: 2

How did Cc1ccc(S(=O)(=O)Oc2ccccc2N2C(=O)C3CC=CCC3C2=O)cc1 (centres undefined) do in these assays?
Efflux pump inh: 0; Cardiac RTF inh: -9; Mot1-301 SUMO: active; UCH37 DUB inh: 1; cardiac RTF act: 4; ARNT TACC3 PPI: -8; Yeast Mot1 SUMO: -1

What do the screens show for `CCOc1c(Cl)cc(CNCC(O)c2ccccc2)cc1OC` (centres undefined)?
Efflux pump inh: 0; Cardiac RTF inh: 6; Mot1-301 SUMO: 614*; UCH37 DUB inh: 2; cardiac RTF act: -1; ARNT TACC3 PPI: -7; Yeast Mot1 SUMO: 0

How did COc1cc([N+](=O)[O-])cc(/C=N/NC(=O)CSc2ccccn2)c1O do in these assays?
Efflux pump inh: 0; Cardiac RTF inh: 0; Mot1-301 SUMO: 5; cardiac RTF act: -4; ARNT TACC3 PPI: 39

Results for CN(C)CC/C=C1\c2ccccc2Sc2ccc(Cl)cc21 ?
Efflux pump inh: 0; Cardiac RTF inh: 4; Mot1-301 SUMO: 497*!; UCH37 DUB inh: 0; cardiac RTF act: 0; ARNT TACC3 PPI: 25; Yeast Mot1 SUMO: 0

How did Cc1nc(NC(=O)CSc2nc(N)cc(N)n2)sc1C do in these assays?
Efflux pump inh: 0; Cardiac RTF inh: -2; Mot1-301 SUMO: 661*; UCH37 DUB inh: 3; cardiac RTF act: 1; ARNT TACC3 PPI: -9; Yeast Mot1 SUMO: 0

Results for Cc1cccc2c1OCCC2=NNC(=O)COc1ccccc1Cl ?
UCH37 DUB inh: -1

How did O=C1c2ccccc2NC(c2ccccc2O)N1O (centres undefined) do in these assays?
Efflux pump inh: 0; Cardiac RTF inh: -6; Mot1-301 SUMO: 384*; UCH37 DUB inh: -5; cardiac RTF act: 12; ARNT TACC3 PPI: 3; Yeast Mot1 SUMO: -1

Results for CCN(CC)c1nc(Nc2ccc(Cl)cc2)nc(OCC#N)n1 ?
Efflux pump inh: 0; Cardiac RTF inh: -6; Mot1-301 SUMO: 735*; UCH37 DUB inh: 0; cardiac RTF act: 0; ARNT TACC3 PPI: -7; Yeast Mot1 SUMO: 1

What do the screens show for `CCN(CC)c1ccc([N+](=O)[O-])cc1C=NNC(=O)CC#N`?
UCH37 DUB inh: 7
